Experimental data collected from several papers.
Lines come from different studies, so protocols differ.
Target: Myosin light chain kinase, smooth muscle (MYLK, Homo sapiens, UniProt Q15746)

Cn1c2c(Cl)c(Cl)ccc2c2cc(N)[nH]c(=O)c21 — ΔTm (thermal stability; DSF; 10 µM): 0.1 °C
CO[C@H]1CC[C@H](CNc2ccc(S(=O)(=O)NC(=O)c3ccc(N4CCN(CC5=C(c6ccc(Cl)cc6)CC(C)(C)CC5)CC4)cc3Oc3cnc4[nH]ccc4c3)cc2[N+](=O)[O-])CC1 — remaining binding (cell-free assay; competition with immobilised ligand; 1 µM): 50%
Cn1cnc(Br)c1C1=CN(c2ncnc3[nH]cnc23)CCS1 — inhibition (enzyme activity; inhibitor; radiometric; 2 µM): 93.4%
Nc1ncnc2occ(-c3ccc(NC(=O)Nc4cc(C(F)(F)F)ccc4F)cc3)c12 — remaining activity (enzyme activity; inhibitor; 20 µM): 42%
CCN1CCN(Cc2ccc(NC(=O)c3ccc(C)c(Oc4ccnc5[nH]ccc45)c3)cc2C(F)(F)F)CC1 — inhibition (target engagement in cells; inhibitor; chemoproteomics; Huh-7; 1 µM): -23.4%
CN(C)c1ncnc(-c2ccc3nc(Nc4cc(CN5CCN(C(=O)CC(F)(F)F)CC5)ccn4)[nH]c3c2)c1Cl — remaining binding (cell-free assay; competition with immobilised ligand; 1 µM): 68%
FC(F)c1nc2ccccc2n1-c1nc(N2CCOCC2)nc(N2CCOCC2)n1 — remaining activity (enzyme activity; inhibitor; 10 µM): 91%
Oc1ccc(-c2nc(-c3ccncc3)c(-c3ccc(F)cc3)[nH]2)cc1 — remaining signal (cell-free assay; 0.5 µM): 106%
Cn1nc(C(=O)NCc2ccc(C(=O)O)cc2)cc1-c1ccc2[nH]ccc2c1 — remaining binding (cell-free assay; competition with immobilised ligand; 0.1 µM): 62%
O=C1c2ccccc2-c2n[nH]c3cccc1c23 — activity vs control (enzyme activity; inhibitor; 0.5 µM): 48%
CN(c1ncccc1CNc1nc(Nc2ccc3c(c2)CC(=O)N3)ncc1C(F)(F)F)S(C)(=O)=O — inhibition (enzyme activity; inhibitor; 1 µM): 16.6%
Cc1cc(NC(=O)c2cccc3cc(-c4cccc5[nH]nc(N)c45)ccc23)ccc1F — activity vs control (enzyme activity; inhibitor; 0.1 µM): 89%
Cn1cncc1C1=CN(c2ncnc3[nH]cnc23)CCS1 — inhibition (enzyme activity; inhibitor; radiometric; 2 µM): 91.1%
CC(C)(C)c1nc(-c2cccc(NS(=O)(=O)c3c(F)cccc3F)c2F)c(-c2ccnc(N)n2)s1 — remaining activity (enzyme activity; inhibitor; radiometric; 1 µM): 74%
COCCOc1nc(-c2ccc(Cl)nc2)nc2c1CN(C(=O)c1ncn3ccccc13)CC2 — remaining binding (cell-free assay; competition with immobilised ligand; 0.1 µM): 70%
COc1cc(Nc2cnc(C#N)c(O[C@H](C)CN(C)C)n2)ncc1-c1cnn(C)c1 — remaining activity (enzyme activity; inhibitor; radiometric; 1 µM): 80%
O=C(Nc1ccc(Oc2ccc(F)cc2)cc1)N1CCc2ncccc2[C@H]1c1ccc(F)cc1 — remaining binding (cell-free assay; competition with immobilised ligand; 1 µM): 100%
Nc1nc(NC2CCCCC2)sc1C(=O)c1ccccc1 — remaining activity (enzyme activity; inhibitor; 10 µM): 44%
O=C1NC(=O)c2cc(Nc3ccc(F)cc3)c(Nc3ccc(F)cc3)cc21 — remaining signal (cell-free assay; 0.5 µM): 100%
O=C(N1CCS(=O)(=O)CC1)N1C[C@H](c2ccc(OC(F)(F)F)cc2)C[C@H](c2nc(C3CC3)no2)C1 — remaining binding (cell-free assay; competition with immobilised ligand; 1 µM): 100%
Cc1cnn2ncc(-c3ccnc(N(C)C)n3)c2c1 — remaining binding (binding; 1 µM): 99%
Cc1nc(N2CC[C@@H](O)C2)ncc1-c1cc(C(F)(F)F)cc2[nH]ncc12 — remaining binding (binding; competition with immobilised ligand; 1 µM): 100%
O=C(Nc1cnn(-c2csc(C(=O)NC3COC3)c2)c1)Nc1ccccc1Cl — remaining activity (enzyme activity; inhibitor; 5 µM): 97.5%
Cc1c(NC(=O)c2cc(C(N)=O)nc3cc(F)ccc23)c(C(F)(F)F)nn1Cc1ccc(C#N)cc1 — remaining binding (binding; competition with immobilised ligand; 1 µM): 65%
CN1CC(Oc2cnc(C#N)cc2-c2ccn3nc(NC(=O)C4CC4)cc3c2)C1 — inhibition (enzyme activity; inhibitor; 1 µM): -19%
Oc1cccc(-c2nc(N3CCOCC3)c3oc4ncccc4c3n2)c1 — remaining activity (enzyme activity; inhibitor; 10 µM): 48%
